HGIII-sPLA2 inh: Inhibits HGIII-sPLA2 liposome hydrolysis, primary screen. Q9NZ20. QFRET BODIPY PC-A2 liposome hydrolysis, fluorescence. inhibition, % at 12.2 µM. actives 0.56% (n = 370,000). AID 743126;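 active means inhibition above mean plus 3 SD of compounds lying within the high and low control bounds, cut at about 19% in these data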;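 further: 0% = median of test compound wells and 100% = no enzyme DMSO wells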
proCasp7 act: counter-screen for procaspase-3 activators: activators of human procaspase-7; activation, % at 8.5 µM; actives 0.093% (n = 330,000); AID 463210; recombinant procaspase-7, Ac-DEVD-pNA absorbance 405 nm; D23A/D198A/D206A triple mutant, cannot self-cleave; scale: DMSO 0, 5 µM enzyme 100;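 active means percent activation above the screen-wide mean plus 3 SD, cut at about 25% in these data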
Target sequence (P55210 whole entry D23A/D198A/D206A): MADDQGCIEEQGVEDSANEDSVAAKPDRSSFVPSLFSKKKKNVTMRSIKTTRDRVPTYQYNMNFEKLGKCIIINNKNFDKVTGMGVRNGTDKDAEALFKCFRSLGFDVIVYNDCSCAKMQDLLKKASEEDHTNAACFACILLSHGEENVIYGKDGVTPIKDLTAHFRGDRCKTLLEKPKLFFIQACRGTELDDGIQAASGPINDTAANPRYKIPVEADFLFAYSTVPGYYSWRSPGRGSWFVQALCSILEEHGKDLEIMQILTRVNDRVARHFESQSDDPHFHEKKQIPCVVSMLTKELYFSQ
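Material: Procaspase-7 triple mutant (PC-7 D3A) | Quantity: 2 µM procaspase-7 mutant as dispensed | Reagent: DEVD-pNA substrate | Times: 1 h preincubation, 2 h reaction | Technique: 405 nm absorbance of p-nitroaniline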
Arr AP2 block: blocks beta-arrestin peptide binding to AP2 adaptin | AID 504490 | actives 0.31% (n = 340,000) | inhibition, % at 10 µM | FITC-arrestin peptide / GST-AP2 beads, flow cytometry; AP2 beta2 appendage carries R879A mutation;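 active means inhibition above a set limit, near 3 SD of compounds lacking own fluorescence, cut at about 54% in these data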;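 further: plate controls were DMSO wells for no effect and 5 µM unlabelled arrestin peptide for full effect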
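test system = AP2 appendage R879A on GSH beads | buffer or medium = PBS plus Tween 20 (0.05%) and BSA (0.1%) | incubation = 12 min plus 1 h, RT | detection = bead flow cytometry, FITC channel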
procasp3 activ: activators of human procaspase-3; P42574; recombinant procaspase-3 D3A, Ac-DEVD-pNA absorbance 405 nm; activation, % at 8.5 µM; actives 0.11% (n = 330,000); AID 463141;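 active means activation above the mean of all tested compounds plus 3 SD, cut at about 21% in these data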;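 further: 0% = DMSO alone and 100% = DMSO wells spiked with extra 5 µM PC-3 D3A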
Target sequence (P42574 whole entry D9A/D28A/D175A): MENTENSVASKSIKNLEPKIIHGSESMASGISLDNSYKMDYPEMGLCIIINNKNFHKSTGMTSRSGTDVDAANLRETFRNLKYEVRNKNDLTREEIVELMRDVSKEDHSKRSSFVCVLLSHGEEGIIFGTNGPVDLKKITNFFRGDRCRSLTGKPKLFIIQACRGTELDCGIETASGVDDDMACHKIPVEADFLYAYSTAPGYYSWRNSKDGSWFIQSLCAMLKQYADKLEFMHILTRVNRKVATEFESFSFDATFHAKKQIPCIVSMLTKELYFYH
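Evaluation: percent activation relative to control range; Material: Procaspase-3 D3A mutant, all three cleavage aspartates alanine; Compound: single dose, 8.5 µM nominal compound, 0.8% DMSO; Replication: one well per compound; Signal: absorbance at 405 nm, 0 and 120 min; Schedule: 1 h preincubation plus 2 h reaction at 25 °C.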
PLC-gamma1 inh: inhibitors of human phospholipase C gamma1; inhibition, % at 12.2 µM; P19174; AID 720700; actives 0.84% (n = 370,000); purified PLC-gamma1, fluorogenic substrate, fluorescence; in the data active means inhibition above about 9.5%
PLC-beta3 inh: PLC-beta3 (human) inhibition, primary screen; Q01970; Purified PLC-beta3, fluorogenic substrate, fluorescence; inhibition, % at 12.2 µM; actives 0.18% (n = 370,000);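 further: 0% = median of compound wells on plate and 100% = full blocker control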
PLCgamma1 ctr: counter-screen for PLC-beta3 inhibitors: inhibitors of human PLC-gamma1 | shares compounds with PLC-gamma1 inh | purified PLC-gamma1, fluorogenic substrate, fluorescence | inhibition, % at 12.3 µM | actives 3.1% (n = 3,300) | AID 743258; in the data active means inhibition above about 9.5%
PLCb3 confirm: human PLC-beta3 inhibition, confirmation; AID 743261; actives 1% (n = 3,300); purified PLC-beta3, fluorogenic substrate fluorescence; shares compounds with PLC-gamma1 inh; inhibition, % at 12.3 µM
An asterisk follows results filed as active. This is a sample that favours compounds with a hit; in the whole collection about 1.9% have one here. Unless noted, no stated cut-off is given here; in the data, active means inhibition above about 11%; inactive means the rest.

For Cc1ccc(-c2nc3ccsc3c(=O)[nH]2)cc1 the results were HGIII-sPLA2 inh 10.8, proCasp7 act -4.9, Arr AP2 block 6.1, procasp3 activ -1.2, PLC-gamma1 inh 10.1*, PLC-beta3 inh 6.2, PLCgamma1 ctr -2.7 and PLCb3 confirm 0.5.
Screening Cc1ccc(OCC(=O)Nc2ccc(NC(=O)c3ccccc3)c(C)c2)cc1 returned HGIII-sPLA2 inh -4.2, Arr AP2 block 23.6, PLC-gamma1 inh -0.7 and PLC-beta3 inh -2.2.
`CCOC(=O)c1c(NC(=O)c2cccs2)sc(C)c1CC` gave HGIII-sPLA2 inh 4.4, proCasp7 act -1.4, Arr AP2 block 10.6, procasp3 activ -5.6, PLC-gamma1 inh -34.5 and PLC-beta3 inh -49.4.
Screening Fc1ccc2cnc(-c3ccsc3)cc2c1 returned HGIII-sPLA2 inh 4.1, PLC-gamma1 inh -6.3 and PLC-beta3 inh -21.3.
Screening COc1ccc(NC(=O)N(C)C[C@H]2Oc3c(NC(=O)NC(C)C)cccc3C(=O)N([C@H](C)CO)C[C@@H]2C)cc1 returned HGIII-sPLA2 inh 9.1, proCasp7 act 8.9, Arr AP2 block 0.6, procasp3 activ 2.0, PLC-gamma1 inh 3.3, PLC-beta3 inh 11.2*, PLCgamma1 ctr -7.8 and PLCb3 confirm -1.8.
Screening COc1ccc2c(c1)CN1C(=O)N(Cc3ccccc3)S(=O)(=O)CC21 (stereo not given) returned HGIII-sPLA2 inh 6.8, PLC-gamma1 inh 3.4 and PLC-beta3 inh 4.0.
CS(=O)(=O)N1CCN(C(=O)c2ccc(F)cc2)CC1 was read as HGIII-sPLA2 inh -7.1, proCasp7 act 4.4, Arr AP2 block 11.8, procasp3 activ -0.6, PLC-gamma1 inh 11.9*, PLC-beta3 inh 1.2, PLCgamma1 ctr -2.5 and PLCb3 confirm -0.2.
For O=C1C=C[C@H]2CC[C@@H](O)[C@@H]1[C@@H]2Sc1ccccc1 the results were HGIII-sPLA2 inh 13.2, PLC-gamma1 inh 10.3*, PLC-beta3 inh -1.9, PLCgamma1 ctr 3.2 and PLCb3 confirm -0.8.
Screening O=C(NNC(=O)c1csc(-c2ccccc2)n1)c1ccccc1 returned HGIII-sPLA2 inh 1.1, PLC-gamma1 inh 4.3, PLC-beta3 inh 11.0*, PLCgamma1 ctr -10.2 and PLCb3 confirm -4.8.
For CCN(CC)c1ccc(NC(=O)CN2C(=O)CSc3ncccc32)c(C)c1 the results were HGIII-sPLA2 inh -0.5, proCasp7 act 13.6, Arr AP2 block 1.4, procasp3 activ -6.9, PLC-gamma1 inh -1.3 and PLC-beta3 inh -0.6.
CC(=O)Cc1nsc(NC(=O)c2ccc(-c3cccc(Cl)c3)o2)n1 was read as HGIII-sPLA2 inh -20.1, proCasp7 act -3.4, Arr AP2 block 27.3, procasp3 activ 5.5, PLC-gamma1 inh -29.9 and PLC-beta3 inh -54.0.
Screening CCNC(=O)COC(=O)C1CCN(S(=O)(=O)c2ccc3c(c2)OCCO3)CC1 returned HGIII-sPLA2 inh 0.0, proCasp7 act -8.2, Arr AP2 block -1.7, procasp3 activ 4.4, PLC-gamma1 inh 10.2*, PLC-beta3 inh -4.0, PLCgamma1 ctr -4.4 and PLCb3 confirm -1.0.
Screening CCN(CC)S(=O)(=O)c1ccc(N=Nc2c(C)[nH]n(C(N)=S)c2=O)cc1 returned HGIII-sPLA2 inh -17.6, proCasp7 act -11.9, Arr AP2 block 9.7, procasp3 activ -13.9, PLC-gamma1 inh 10.5*, PLC-beta3 inh 8.3, PLCgamma1 ctr -0.3 and PLCb3 confirm 2.5.
Screening CC(C)(C)C1CCC(C(=O)Nc2ccccc2)CC1 (stereo not given) returned HGIII-sPLA2 inh -0.4, proCasp7 act 8.9, Arr AP2 block 3.7, procasp3 activ 5.2, PLC-gamma1 inh 11.2*, PLC-beta3 inh 5.3, PLCgamma1 ctr 6.5 and PLCb3 confirm 12.6*.
Screening CCCCn1c(N)c(Sc2ccccc2[N+](=O)[O-])c(=O)[nH]c1=O returned HGIII-sPLA2 inh 10.0, proCasp7 act 4.3, Arr AP2 block 7.8, procasp3 activ -10.0, PLC-gamma1 inh 4.3 and PLC-beta3 inh -1.8.
For O=C(COc1coc(CN2CCc3ccccc3C2)cc1=O)Nc1cccc(F)c1 the results were HGIII-sPLA2 inh 2.7, proCasp7 act 2.6, Arr AP2 block -25.0, procasp3 activ 2.8, PLC-gamma1 inh -2.8 and PLC-beta3 inh 2.6.
`CCOC(=O)C1CCCN(CCC(=O)Nc2cccc(Cl)c2C)C1` (stereo not given) gave HGIII-sPLA2 inh 7.5, proCasp7 act -5.3, Arr AP2 block -2.1, procasp3 activ 7.1, PLC-gamma1 inh 5.8 and PLC-beta3 inh 0.8.
`O=C(CCc1ccc(S(=O)(=O)NCCc2ccccc2)cc1)Nc1ccc2c(c1)OCO2` gave HGIII-sPLA2 inh -43.0, proCasp7 act -3.1, Arr AP2 block -5.0, procasp3 activ 2.4, PLC-gamma1 inh 10.2*, PLC-beta3 inh -0.6, PLCgamma1 ctr -5.8 and PLCb3 confirm -3.8.
O=C(CNC(=O)c1ccc(Br)o1)Nc1ccc(N2CCCCCC2)cc1 was read as HGIII-sPLA2 inh 10.8, Arr AP2 block 3.3, PLC-gamma1 inh -0.4 and PLC-beta3 inh -10.6.
For COc1ccc(NC(=O)c2sc3cc(C(F)(F)F)cnc3c2-c2cccs2)cc1 the results were HGIII-sPLA2 inh 5.5, proCasp7 act -11.5, Arr AP2 block 32.8, procasp3 activ -2.9, PLC-gamma1 inh 11.1*, PLC-beta3 inh 0.7, PLCgamma1 ctr -25.6 and PLCb3 confirm -25.4.
COc1ccccc1C(=O)NC(=O)CSc1nc2nc(C)cc(C)n2n1 was read as HGIII-sPLA2 inh 3.9, proCasp7 act 7.0, Arr AP2 block 0.0, procasp3 activ 1.8, PLC-gamma1 inh 1.2 and PLC-beta3 inh -5.3.
Screening COCCNc1cc(N)c([N+](=O)[O-])cc1[N+](=O)[O-] returned HGIII-sPLA2 inh -0.2, proCasp7 act -6.3, Arr AP2 block -14.7, procasp3 activ -5.1, PLC-gamma1 inh 7.0 and PLC-beta3 inh 6.1.
C=CCN1C(=O)[C@@H](CC(=O)NCCc2ccccc2OC)[C@]2(C(=O)OCC)CCCCC/C=C/12 was read as HGIII-sPLA2 inh 3.2, PLC-gamma1 inh 0.4 and PLC-beta3 inh -0.6.
`CCCCN(C(=O)COc1ccc(C)cc1OC)c1c(N)n(CCC)c(=O)[nH]c1=O` gave HGIII-sPLA2 inh 15.5, proCasp7 act 5.9, Arr AP2 block 7.5, procasp3 activ 4.9, PLC-gamma1 inh 11.6*, PLC-beta3 inh -4.7, PLCgamma1 ctr -2.6 and PLCb3 confirm -0.9.

Assay outcomes (PubChem BioAssay)
